Results published in ChEMBL document CHEMBL1146021, “Calcium channel antagonists discovered by a multidisciplinary approach” (J Med Chem, 2006).
Active and inactive are the calls of the source.

Key:
[1] = species: Cavia porcellus; experiment: Negative chronotropic activity in guinea pig right atrium at 50 uM; type: functional, Cardiac atrium
Procedure, shortened: (§1)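 Spontaneously beating guinea-pig right atria in PSS, 35 °C, pH 7.4, 95% O2/5% CO2. Cumulative concentrations 0.01-100 μM in DMSO (≤0.3% in bath), each to steady state. Rate decrease taken as percent of control (pretreatment 170-195 beats/min), n = 6-8. EC30 by Probit analysis.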

[2] = species: Cavia porcellus; experiment: Negative inotropic activity in guinea pig left atrium; type: functional; settings: Cardiac atrium
Procedure, shortened: (§2)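 Guinea-pig left atria driven at 1 Hz (0.6-0.8 ms pulses, about 50% threshold voltage) in PSS, 35 °C, pH 7.4, 95% O2/5% CO2. Isometric tension recorded. Cumulative concentrations 0.01-100 μM in DMSO (≤0.3%), each to steady state. Percent decrease in developed tension, n = 4-6. EC50 by Probit analysis.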

[3] = species: Cavia porcellus; experiment: Negative inotropic activity in guinea pig left atrium at 50 uM; type: functional, Cardiac atrium; procedure, shortened: as §2
[4] = species: Cavia porcellus; experiment: Vasorelaxant activity assessed as inhibition of calcium-induced contraction of potassium ion-depolarized guinea pig aortic strips at 100 uM; type: functional, Aorta; parameters: scale not given: the % may be the effect or the level left
Procedure, shortened: (§3)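 Helicoidal guinea-pig aortic strips in aerated PSS at 35 °C, contracted with 80 mM KCl (K+ substituted for Na+). At plateau (about 45 min), compounds added cumulatively at 0.1-500 μM in DMSO vehicle. Relaxation measured isometrically. IC50 by Probit analysis, n = 6-8.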

[5] = species: Cavia porcellus; experiment: Negative inotropic activity in guinea pig left atrium at 5 uM; type: functional, Cardiac atrium; procedure, shortened: as §2
[6] = species: Cavia porcellus; experiment: Negative chronotropic activity in guinea pig right atrium at 10 uM; type: functional, Cardiac atrium; procedure, shortened: as §1
[7] = species: Cavia porcellus; experiment: Antagonist activity against calcium channel assessed as inhibition of calcium-induced contraction of potassium ion-depolarized guinea pig ileum longitudinal smooth muscle at 10 uM; type: functional; parameters: scale not given: the % may be the effect or the level left
Procedure, shortened: (§4)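 Guinea-pig ileum longitudinal smooth muscle segments (2 cm) held at 300-400 mg resting tension, 37 °C, in oxygenated (100% O2) Hepes-buffered PSS at pH 7.4. Isometric contraction recorded. Inhibition expressed as percentage of control. Probit log concentration–response analysis, n = 6-8.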

[8] = species: Cavia porcellus; experiment: Antagonist activity against calcium channel assessed as inhibition of calcium-induced contraction of potassium ion-depolarized guinea pig ileum longitudinal smooth muscle; type: functional; procedure, shortened: as §4
[9] = species: Cavia porcellus; experiment: Antagonist activity against calcium channel assessed as inhibition of carbachol-induced tonic contraction of guinea pig ileum longitudinal smooth muscle; type: functional
Procedure, shortened: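 Guinea-pig ileum longitudinal smooth muscle segments (2 cm), 300-400 mg resting tension, 37 °C, oxygenated Hepes-buffered PSS at pH 7.4, equilibrated 1 h. Two control carbachol curves run 30 min apart. Test agent (10 μM) added 30 min before the carbachol curve. Isometric inhibition expressed as percent of control.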

[10] = target: T1, Voltage-dependent L-type calcium channel subunit alpha-1C (Rattus norvegicus, UniProt P22002); experiment: Inhibition of [3H]diltiazem binding to Sprague-Dawley rat cardiomyocytes at 10 nM relative to control; settings: read-out: Activity
T1 sequence (P22002 whole entry, the tested form may be a part): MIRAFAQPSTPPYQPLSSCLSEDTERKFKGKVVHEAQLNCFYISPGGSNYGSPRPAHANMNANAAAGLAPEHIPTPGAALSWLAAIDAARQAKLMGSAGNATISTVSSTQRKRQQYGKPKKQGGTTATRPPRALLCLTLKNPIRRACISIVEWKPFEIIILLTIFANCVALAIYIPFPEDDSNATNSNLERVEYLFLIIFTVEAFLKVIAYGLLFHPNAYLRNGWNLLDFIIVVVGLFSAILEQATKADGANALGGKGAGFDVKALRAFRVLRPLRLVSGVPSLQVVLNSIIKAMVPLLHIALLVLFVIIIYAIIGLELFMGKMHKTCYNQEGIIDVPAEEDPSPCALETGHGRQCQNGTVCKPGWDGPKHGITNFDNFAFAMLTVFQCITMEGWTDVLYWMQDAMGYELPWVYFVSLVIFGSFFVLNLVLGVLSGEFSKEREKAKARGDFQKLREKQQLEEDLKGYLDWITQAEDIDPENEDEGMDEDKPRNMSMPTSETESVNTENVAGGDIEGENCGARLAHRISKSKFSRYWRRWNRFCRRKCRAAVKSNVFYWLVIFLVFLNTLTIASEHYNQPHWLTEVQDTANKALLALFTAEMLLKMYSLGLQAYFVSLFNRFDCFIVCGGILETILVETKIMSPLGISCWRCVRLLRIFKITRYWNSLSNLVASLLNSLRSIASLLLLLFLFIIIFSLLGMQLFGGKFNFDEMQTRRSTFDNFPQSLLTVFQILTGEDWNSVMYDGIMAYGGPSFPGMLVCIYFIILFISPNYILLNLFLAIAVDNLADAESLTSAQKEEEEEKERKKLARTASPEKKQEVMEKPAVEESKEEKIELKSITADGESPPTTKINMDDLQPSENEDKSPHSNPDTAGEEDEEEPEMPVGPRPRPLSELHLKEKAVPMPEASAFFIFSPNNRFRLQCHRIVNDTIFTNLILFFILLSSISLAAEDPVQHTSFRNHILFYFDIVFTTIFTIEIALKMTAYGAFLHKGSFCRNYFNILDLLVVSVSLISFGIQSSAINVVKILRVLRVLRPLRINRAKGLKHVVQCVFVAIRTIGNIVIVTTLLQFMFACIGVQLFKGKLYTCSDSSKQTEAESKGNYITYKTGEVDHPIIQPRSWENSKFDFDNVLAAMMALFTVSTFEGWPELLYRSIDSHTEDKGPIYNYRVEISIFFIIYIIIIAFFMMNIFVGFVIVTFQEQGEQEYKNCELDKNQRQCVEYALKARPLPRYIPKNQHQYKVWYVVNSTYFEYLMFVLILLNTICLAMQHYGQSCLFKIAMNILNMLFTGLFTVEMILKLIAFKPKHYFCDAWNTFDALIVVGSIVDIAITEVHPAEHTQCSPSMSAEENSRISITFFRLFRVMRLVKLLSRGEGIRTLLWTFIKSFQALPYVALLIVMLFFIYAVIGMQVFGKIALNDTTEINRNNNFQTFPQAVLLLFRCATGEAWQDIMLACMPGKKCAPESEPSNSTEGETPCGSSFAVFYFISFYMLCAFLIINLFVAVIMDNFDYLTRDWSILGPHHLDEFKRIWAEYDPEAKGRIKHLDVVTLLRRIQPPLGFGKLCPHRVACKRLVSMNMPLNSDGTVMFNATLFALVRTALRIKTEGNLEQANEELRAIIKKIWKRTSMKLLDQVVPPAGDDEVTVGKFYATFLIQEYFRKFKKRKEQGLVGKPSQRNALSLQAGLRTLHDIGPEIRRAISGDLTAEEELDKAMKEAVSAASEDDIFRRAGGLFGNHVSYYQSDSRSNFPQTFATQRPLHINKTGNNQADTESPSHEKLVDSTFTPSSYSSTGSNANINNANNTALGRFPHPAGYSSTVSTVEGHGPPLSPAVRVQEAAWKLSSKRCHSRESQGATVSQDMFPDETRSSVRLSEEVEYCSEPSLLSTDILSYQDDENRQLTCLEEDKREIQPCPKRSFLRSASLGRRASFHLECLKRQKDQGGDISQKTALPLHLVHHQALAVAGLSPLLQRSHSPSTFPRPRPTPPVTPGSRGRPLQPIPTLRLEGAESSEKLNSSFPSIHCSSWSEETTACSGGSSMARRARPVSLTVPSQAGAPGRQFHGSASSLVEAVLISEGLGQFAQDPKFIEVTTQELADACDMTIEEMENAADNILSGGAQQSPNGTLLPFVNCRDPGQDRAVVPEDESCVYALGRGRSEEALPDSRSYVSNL
Procedure, shortened: (§5)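 Cardiomyocytes from male Sprague-Dawley rats, isolated by Langendorff perfusion and stored frozen (200 μg per tube). Incubated with 5 nM [3H]diltiazem and test ligand (0.1 nM-100 μM) in 50 mM Tris pH 7.4, 25 °C, 90 min. Bound ligand separated by filtration. Nonspecific binding with 100 μM diltiazem. Triplicates. pIC50 from sigmoidal fit; Ki by Cheng-Prusoff.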

[11] = species: Cavia porcellus; experiment: Vasorelaxant activity assessed as inhibition of calcium-induced contraction of potassium ion-depolarized guinea pig aortic strips; type: functional; settings: Aorta; procedure, shortened: as §3
[12] = species: Cavia porcellus; experiment: Negative inotropic activity in guinea pig left ventricular papillary muscle at 10 uM; type: functional, Muscle tissue
[13] = species: Cavia porcellus; experiment: Negative inotropic activity in guinea pig left ventricular papillary muscle; type: functional; settings: Muscle tissue
[14] = species: Cavia porcellus; experiment: Cardiac activity in guinea pig heart measured as decrease in left ventricular pressure at 1 uM relative to control; type: functional; parameters: scale not given: the % may be the effect or the level left
Procedure, shortened: (§6)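 Langendorff-perfused isolated hearts from female guinea-pigs (300-400 g). Compounds given cumulatively at 0.001-1 μM, each step held to steady state (about 30 min). Read-outs: surface ECG (PR interval, heart rate), intraventricular balloon +(dP/dt)max and coronary perfusion pressure. Results given as percent change from basal at 1 μM, mean ± SEM.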

[15] = species: Cavia porcellus; experiment: Cardiac activity in guinea pig heart measured as decrease in heart rate at 1 uM by ECG relative to control; type: functional; procedure, shortened: as §6
[16] = species: Cavia porcellus; experiment: Cardiac activity in guinea pig heart measured as increase in coronary perfusion pressure at 1 uM relative to control; type: functional; procedure, shortened: as §6
[17] = species: Cavia porcellus; experiment: Cardiac activity in guinea pig heart measured as prolongation of atrioventricular conduction time at 1 uM relative to control; type: functional; procedure, shortened: as §6
[18] = species: Cavia porcellus; experiment: Negative chronotropic activity in guinea pig right atrium at 5 uM; type: functional, Cardiac atrium; procedure, shortened: as §1
[19] = species: Cavia porcellus; experiment: Vasorelaxant activity assessed as inhibition of calcium-induced contraction of potassium ion-depolarized guinea pig aortic strips at 50 uM; type: functional, Aorta; parameters: scale not given: the % may be the effect or the level left; procedure, shortened: as §3
[20] = species: Cavia porcellus; experiment: Negative inotropic activity in guinea pig left atrium at 1 uM; type: functional, Cardiac atrium; procedure, shortened: as §2
[21] = species: Cavia porcellus; experiment: Negative chronotropic activity in guinea pig right atrium at 100 uM; type: functional, Cardiac atrium; settings: in the assay text read “50 uM” for “100 uM”; procedure, shortened: as §1
[22] = species: Cavia porcellus; experiment: Negative inotropic activity in guinea pig left atrium at 100 uM; type: functional, Cardiac atrium; settings: in the assay text read “50 uM” for “100 uM”; procedure, shortened: as §2
[23] = species: Cavia porcellus; experiment: Negative chronotropic activity in guinea pig right atrium; type: functional; settings: Cardiac atrium; procedure, shortened: as §1
[24] = species: Cavia porcellus; experiment: Negative inotropic activity in guinea pig left atrium at 10 uM; type: functional, Cardiac atrium; procedure, shortened: as §2
[25] = species: Cavia porcellus; experiment: Antagonist activity against calcium channel assessed as inhibition of calcium-induced contraction of potassium ion-depolarized guinea pig ileum longitudinal smooth muscle at 1 uM; type: functional; parameters: scale not given: the % may be the effect or the level left; procedure, shortened: as §4
[26] = species: Cavia porcellus; experiment: Cardiac activity in guinea pig heart measured as decrease in coronary perfusion pressure at 1 uM relative to control; type: functional; parameters: scale not given: the % may be the effect or the level left; procedure, shortened: as §6
[27] = species: Cavia porcellus; experiment: Negative inotropic activity in guinea pig left atrium at 500 uM; type: functional, Cardiac atrium
[28] = species: Cavia porcellus; experiment: Antagonist activity against calcium channel assessed as inhibition of calcium-induced contraction of potassium ion-depolarized guinea pig ileum longitudinal smooth muscle at 100 uM; type: functional; parameters: scale not given: the % may be the effect or the level left; procedure, shortened: as §4
[29] = target: T1, Voltage-dependent L-type calcium channel subunit alpha-1C; experiment: Inhibition of [3H]diltiazem binding to Sprague-Dawley rat cardiomyocytes at 100 uM relative to control; settings: read-out: Activity; procedure, shortened: as §5
[30] = species: Cavia porcellus; experiment: Negative inotropic activity in guinea pig left ventricular papillary muscle at 1 uM; type: functional, Muscle tissue
[31] = species: Cavia porcellus; experiment: Antagonist activity against calcium channel assessed as inhibition of calcium-induced contraction of potassium ion-depolarized guinea pig ileum longitudinal smooth muscle at 500 uM; type: functional; parameters: scale not given: the % may be the effect or the level left; procedure, shortened: as §4

SMILES	Activity [1] [%]	EC50 [2] [nM]	Activity [3] [%]	Activity [4] [%]	EC50 [8] [nM]	IC50 [9] [nM]	Activity [12] [%]	EC50 [13] [nM]	Activity [14] [%]	Activity [15]	Activity [17] [%]	Activity [18] [%]	Activity [19] [%]	Activity [26]	other results
Cc1snc(S(=O)(=O)Cc2c(F)cccc2Cl)c1C#N	22	2280	80	23											
O=S(=O)(c1ccc(Cl)cc1)N1CCC[C@@H]1c1cccs1		310		74	1180	8210	93	1380	6	inactive	20				Activity [5]: 84%; Activity [6]: 4%; Activity [7]: 90%; inhibition at 0.01 µM [10]: -24.8%; IC50 [11]: 5620 nM; Activity [16]: 17%
O=C(O)[C@@H]1CCCN1S(=O)(=O)c1ccccc1		910	66									22	3		
O=C(c1ccccn1)c1conc1-c1c(Cl)cccc1Cl		990	81	25								21			
CCO[C@@]1(c2ccc(Br)cc2)SC=C(C)n2c1noc2=O	15			7											Activity [20]: 47%
CC(C)(C)N(OC(=O)c1ccccc1)C(=O)C(F)(F)F		6130		10											Activity [21]: 7%; Activity [22]: 52%
COc1ccc([C@@H]2Sc3ccccc3N(CCN(C)C)C(=O)[C@@H]2OC(C)=O)cc1 [DILTIAZEM]				88	110	480	82	1610	59	25%	34	94		51%	EC30 [23]: 70 nM; Activity [24]: 78%; Activity [25]: 98%
COC(=O)c1ccccc1-n1cccc1C(=O)C(Cl)(Cl)Cl		3910		20											Activity [21]: 33%; Activity [27]: 76%
COC(=O)c1c(-c2c(Cl)cccc2Cl)noc1C		920	84		6650	33700		36	31	4%	14		30	inactive	Activity [6]: 13%; Activity [28]: 99%; inhibition at 100 µM [29]: 59.6%; Activity [30]: 87%
CC(=O)c1ccccc1N1C(=O)CSCC1=O	3	400	61		124000		89	66	17	14%	15		5	6%	Activity [31]: 55%; Activity [9]: inactive
